Laboratory results from ChEMBL document CHEMBL3407439, “A facile and novel synthesis of N(2)-, C(6)-substituted pyrazolo[3,4-d]pyrimidine-4 carboxylate derivatives as adenosine receptor antagonists” (Eur J Med Chem, 2015).

What was measured:
[1] = organism: Homo sapiens; test: Selectivity ratio of Ki for human adenosine A2A receptor to Ki for human adenosine A3 receptor
[2] = target: Adenosine receptors; A1 & A3 (Homo sapiens) (UniProt P30542+P0DMS8); test: Selectivity ratio of Ki for human adenosine A1 receptor to Ki for human adenosine A3 receptor
[3] = target: Adenosine receptor A2a (Homo sapiens, UniProt P29274); test: Displacement of [3H]NECA from human adenosine A2A receptor expressed in CHO cells by Top Count analysis; assay type: cell-based
[4] = target: T1, Adenosine receptor A2b (Homo sapiens, UniProt P29275); test: Antagonist activity at human adenosine A2B receptor expressed in CHO cells assessed as inhibition of NECA-induced adenylyl cyclase activity; assay type: functional, cell-based
T1 sequence (P29275 whole entry): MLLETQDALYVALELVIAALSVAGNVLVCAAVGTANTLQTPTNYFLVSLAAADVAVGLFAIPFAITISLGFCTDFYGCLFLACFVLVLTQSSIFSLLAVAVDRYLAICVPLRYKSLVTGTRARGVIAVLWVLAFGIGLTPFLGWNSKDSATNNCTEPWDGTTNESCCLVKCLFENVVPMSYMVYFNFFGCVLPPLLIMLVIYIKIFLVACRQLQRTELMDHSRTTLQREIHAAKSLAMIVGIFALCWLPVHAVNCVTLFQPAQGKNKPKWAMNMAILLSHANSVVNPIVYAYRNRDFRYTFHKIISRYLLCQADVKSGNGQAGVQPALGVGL
Summary of the method: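 Membranes from CHO cells transfected with hA2B receptor incubated 20 min with 100 nM NECA, 150,000 cpm [α-32P]ATP and varying antagonist concentrations, in mixture lacking EGTA and NaCl. Ki derived from concentration-dependent inhibition of NECA-stimulated adenylyl cyclase activity; n = 3–6.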

[5] = target: T2, Adenosine receptor A3 (Homo sapiens, UniProt P0DMS8); test: Displacement of [3H]HEMADO from human adenosine A3 receptor expressed in CHO cells by Top Count analysis; assay type: cell-based
T2 sequence (P0DMS8 whole entry): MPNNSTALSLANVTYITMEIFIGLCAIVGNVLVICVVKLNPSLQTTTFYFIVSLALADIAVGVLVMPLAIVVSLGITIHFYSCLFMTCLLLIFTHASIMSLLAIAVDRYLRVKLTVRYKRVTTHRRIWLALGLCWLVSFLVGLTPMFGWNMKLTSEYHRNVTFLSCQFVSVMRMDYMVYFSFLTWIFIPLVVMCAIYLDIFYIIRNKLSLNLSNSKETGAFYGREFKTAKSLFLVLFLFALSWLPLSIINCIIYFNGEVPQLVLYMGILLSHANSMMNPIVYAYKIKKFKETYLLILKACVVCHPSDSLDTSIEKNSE
Summary of the method: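 Competition against [3H]HEMADO binding at hA3 receptor in CHO cells, 3 h at room temperature; nonspecific binding defined with 100 µM R-PIA.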

[6] = target: T3, Adenosine receptor A1 (Homo sapiens, UniProt P30542); test: Displacement of [3H]CCPA from human adenosine A1 receptor expressed in CHO cells by Top Count analysis; assay type: cell-based
T3 sequence (P30542 whole entry): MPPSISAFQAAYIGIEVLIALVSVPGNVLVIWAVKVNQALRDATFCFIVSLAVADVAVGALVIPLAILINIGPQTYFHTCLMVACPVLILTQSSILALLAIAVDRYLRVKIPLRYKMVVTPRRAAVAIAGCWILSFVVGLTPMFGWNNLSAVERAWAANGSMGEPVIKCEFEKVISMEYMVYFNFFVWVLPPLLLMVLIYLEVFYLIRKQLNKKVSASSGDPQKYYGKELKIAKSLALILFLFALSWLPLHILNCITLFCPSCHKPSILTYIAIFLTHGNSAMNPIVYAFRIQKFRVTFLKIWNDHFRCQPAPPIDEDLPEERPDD
Summary of the method: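 Tritiated-radioligand competition binding at hA1 receptor, 3 h at room temperature; nonspecific binding with 1 mM theophylline. Separation by GF/B glass-fibre filtration, filter radioactivity counted by scintillation (57% efficiency). Ki from competition curves by nonlinear curve fitting.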

Adenosine receptor A2a, sequence (P29274 whole entry): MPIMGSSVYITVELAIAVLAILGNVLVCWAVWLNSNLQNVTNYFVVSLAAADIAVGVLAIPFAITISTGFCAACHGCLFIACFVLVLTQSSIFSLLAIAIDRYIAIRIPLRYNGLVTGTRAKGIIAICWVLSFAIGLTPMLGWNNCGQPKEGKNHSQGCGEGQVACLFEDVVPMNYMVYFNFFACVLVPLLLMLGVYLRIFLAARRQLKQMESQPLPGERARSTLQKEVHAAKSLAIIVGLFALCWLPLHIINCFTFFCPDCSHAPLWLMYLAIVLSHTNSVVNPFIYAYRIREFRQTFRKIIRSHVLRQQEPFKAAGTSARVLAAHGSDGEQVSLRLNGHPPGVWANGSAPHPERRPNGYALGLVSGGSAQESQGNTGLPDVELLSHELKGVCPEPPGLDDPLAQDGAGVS

## CCOC(=O)c1nc(NC(=O)c2ccc(F)cc2)nc2nn(CC(C)(C)C)cc12
[1]
  Ratio Ki: 1.3
[2]
  Ratio Ki: 0.62
[3]
  Ki: 5.7 µM
[4]
  Ki: > 20 µM
[5]
  Ki: 4.3 µM
[6]
  Ki: 2.7 µM

## CCOC(=O)c1nc(NC(=O)c2ccc(C)cc2)nc2nn(C)cc12
[1]
  Ratio Ki: 0.12
[2]
  Ratio Ki: > 1
[3]
  Ki: 11.8 µM
[4]
  Ki: > 20 µM
[5]
  Ki: 100 µM
[6]
  Ki: > 100 µM

## CCOC(=O)c1nc(NC(=O)c2ccccc2)nc2nn(CCc3ccccc3)cc12
[1]
  Ratio Ki: 0.3
[2]
  Ratio Ki: 0.41
[3]
  Ki: 3.7 µM
[4]
  Ki: > 10 µM
[5]
  Ki: 12.2 µM
[6]
  Ki: 5.1 µM

## CCOC(=O)c1nc(NC(=O)Cc2ccccc2)nc2nn(CC(C)(C)C)cc12
[1]
  Ratio Ki: 1.3
[2]
  Ratio Ki: 0.62
[3]
  Ki: 5.7 µM
[4]
  Ki: > 20 µM
[5]
  Ki: 4.3 µM
[6]
  Ki: 2.7 µM

## CCOC(=O)c1nc(NC(=O)c2ccc(Cl)c(Cl)c2)nc2nn(CCc3ccccc3)cc12
[1]
  Ratio Ki: > 46
[2]
  Ratio Ki: > 46
[3]
  Ki: > 100 µM
[4]
  Ki: > 20 µM
[5]
  Ki: 2.2 µM
[6]
  Ki: > 100 µM

## CCOC(=O)c1nc(N(C(=O)c2ccc(F)c(F)c2)C(=O)c2ccc(F)c(F)c2)nc2nn(C)cc12
[3]
  Ki: > 100 µM
[4]
  Ki: > 20 µM
[5]
  Ki: > 100 µM
[6]
  Ki: > 100 µM

## CCOC(=O)c1nc(NC(=O)c2ccc(C(F)(F)F)cc2)nc2nn(C)cc12
[3]
  Ki: > 100 µM
[4]
  Ki: > 20 µM
[5]
  Ki: > 100 µM
[6]
  Ki: > 100 µM

## CCOC(=O)c1nc(NC(=O)Cc2ccccc2)nc2nn(CCc3ccccc3)cc12
[1]
  Ratio Ki: 0.2
[2]
  Ratio Ki: 0.05
[3]
  Ki: 2.4 µM
[4]
  Ki: > 10 µM
[5]
  Ki: 10.4 µM
[6]
  Ki: 0.6 µM

## CCOC(=O)c1nc(NC(=O)c2ccccc2)nc2nn(C)cc12
[1]
  Ratio Ki: < 0.16
[2]
  Ratio Ki: < 0.14
[3]
  Ki: 16.1 µM
[4]
  Ki: > 20 µM
[5]
  Ki: > 100 µM
[6]
  Ki: 14 µM

## NC(=O)c1nc(N)nc2nn(CCc3ccccc3)cc12
[1]
  Ratio Ki: 0.47
[2]
  Ratio Ki: 1.2
[3]
  Ki: 15.7 µM
[4]
  Ki: > 20 µM
[5]
  Ki: 32.9 µM
[6]
  Ki: 40.2 µM

## CCOC(=O)c1nc(N)nc2nn(CC(C)(C)C)cc12
[1]
  Ratio Ki: 0.48
[2]
  Ratio Ki: 0.38
[3]
  Ki: 5 µM
[4]
  Ki: > 15 µM
[5]
  Ki: 10.4 µM
[6]
  Ki: 4 µM

## CCOC(=O)c1nc(N(C(=O)c2ccc(Br)cc2)C(=O)c2ccc(Br)cc2)nc2nn(C)cc12
[1]
  Ratio Ki: > 34
[2]
  Ratio Ki: > 34
[3]
  Ki: > 100 µM
[4]
  Ki: > 20 µM
[5]
  Ki: 2.9 µM
[6]
  Ki: > 100 µM

## CCOC(=O)c1nc(NC(=O)c2ccc(F)cc2)nc2nn(CCc3ccccc3)cc12
[1]
  Ratio Ki: 0.8
[2]
  Ratio Ki: 0.73
[3]
  Ki: 6.1 µM
[4]
  Ki: > 20 µM
[5]
  Ki: 6.8 µM
[6]
  Ki: 5 µM

## CCOC(=O)c1nc(N)nc2nn(C)cc12
[1]
  Ratio Ki: 2.2
[2]
  Ratio Ki: 9.7
[3]
  Ki: 2 µM
[4]
  Ki: > 20 µM
[5]
  Ki: 0.9 µM
[6]
  Ki: 8.8 µM

## CCOC(=O)c1nc(NC(=O)c2ccc(C)cc2)nc2nn(CCc3ccccc3)cc12
[1]
  Ratio Ki: 2
[2]
  Ratio Ki: > 33
[3]
  Ki: 6 µM
[4]
  Ki: > 20 µM
[5]
  Ki: 3 µM
[6]
  Ki: > 100 µM

## CCOC(=O)c1nc(NC(=O)c2ccc(F)cc2)nc2nn(C)cc12
[1]
  Ratio Ki: < 0.14
[3]
  Ki: 11.5 µM
[4]
  Ki: > 20 µM
[5]
  Ki: > 100 µM
[6]
  Ki: > 100 µM

## CCOC(=O)c1nc(N(C(=O)c2ccccc2)C(=O)c2ccccc2)nc2nn(C(C)C)cc12
[1]
  Ratio Ki: > 18.5
[2]
  Ratio Ki: 3.2
[3]
  Ki: > 100 µM
[4]
  Ki: > 20 µM
[5]
  Ki: 5.4 µM
[6]
  Ki: 17.7 µM

## CCOC(=O)c1nc(NC(=O)c2ccc(C(F)(F)F)cc2)nc2nn(CCc3ccccc3)cc12
[1]
  Ratio Ki: 1.3
[2]
  Ratio Ki: 0.5
[3]
  Ki: 7.5 µM
[4]
  Ki: > 20 µM
[5]
  Ki: 5.8 µM
[6]
  Ki: 2.5 µM

## Cn1cc2c(C(N)=O)nc(N)nc2n1
[3]
  Ki: 3 µM
[4]
  Ki: > 20 µM
[5]
  Ki: > 100 µM
[6]
  Ki: 10.2 µM

## CCOC(=O)c1nc(NC(=O)Cc2ccccc2)nc2nn(C)cc12
[1]
  Ratio Ki: 0.5
[2]
  Ratio Ki: 0.4
[3]
  Ki: 7.3 µM
[4]
  Ki: > 20 µM
[5]
  Ki: 14.6 µM
[6]
  Ki: 5.9 µM

## CCOC(=O)c1nc(N)nc2nn(CCc3ccccc3)cc12
[1]
  Ratio Ki: 0.26
[2]
  Ratio Ki: 0.19
[3]
  Ki: 4.8 µM
[4]
  Ki: 60 µM
[5]
  Ki: 18.1 µM
[6]
  Ki: 3.5 µM

## CC(C)(C)Cn1cc2c(C(N)=O)nc(N)nc2n1
[1]
  Ratio Ki: > 4.1
[2]
  Ratio Ki: > 4.6
[3]
  Ki: > 80 µM
[4]
  Ki: > 20 µM
[5]
  Ki: 19.7 µM
[6]
  Ki: > 90 µM

## CCOC(=O)c1nc(NC(=O)c2ccccc2)nc2nn(C(C)C)cc12
[1]
  Ratio Ki: 0.4
[2]
  Ratio Ki: 0.5
[3]
  Ki: 3.3 µM
[4]
  Ki: > 10 µM
[5]
  Ki: 8.6 µM
[6]
  Ki: 4.3 µM

## CCOC(=O)c1nc(N(C(=O)c2ccccc2)C(=O)c2ccccc2)nc2nn(C)cc12
[3]
  Ki: > 100 µM
[4]
  Ki: > 20 µM
[5]
  Ki: > 100 µM
[6]
  Ki: > 100 µM

## CCOC(=O)c1nc(NC(=O)c2ccc(F)cc2)nc2nn(C(C)C)cc12
[1]
  Ratio Ki: 0.5
[2]
  Ratio Ki: 0.5
[3]
  Ki: 2.8 µM
[4]
  Ki: > 20 µM
[5]
  Ki: 5.7 µM
[6]
  Ki: 2.8 µM

## CCOC(=O)c1nc(NC(=O)c2ccc(C)cc2)nc2nn(C(C)C)cc12
[1]
  Ratio Ki: 0.1
[2]
  Ratio Ki: 0.02
[3]
  Ki: 2.3 µM
[4]
  Ki: > 20 µM
[5]
  Ki: 28 µM
[6]
  Ki: 0.7 µM

## CCOC(=O)c1nc(N)nc2nn(C(C)C)cc12
[1]
  Ratio Ki: 0.18
[2]
  Ratio Ki: 0.06
[3]
  Ki: 2.6 µM
[4]
  Ki: > 10 µM
[5]
  Ki: 14 µM
[6]
  Ki: 0.9 µM

## CCOC(=O)c1nc(NC(=O)c2ccc(C(F)(F)F)cc2)nc2nn(C(C)C)cc12
[3]
  Ki: > 100 µM
[4]
  Ki: > 20 µM
[5]
  Ki: > 100 µM
[6]
  Ki: > 100 µM

## CC(C)n1cc2c(C(N)=O)nc(N)nc2n1
[3]
  Ki: 9.2 µM
[4]
  Ki: > 20 µM
[5]
  Ki: > 100 µM
[6]
  Ki: 8.2 µM

## CCOC(=O)c1nc(NC(=O)Cc2ccccc2)nc2nn(C(C)C)cc12
[1]
  Ratio Ki: 0.66
[2]
  Ratio Ki: 0.04
[3]
  Ki: 8.8 µM
[4]
  Ki: > 10 µM
[5]
  Ki: 13.3 µM
[6]
  Ki: 0.6 µM

## CCOC(=O)c1nc(N(C(=O)c2ccccc2)C(=O)c2ccccc2)nc2nn(CCc3ccccc3)cc12
[3]
  Ki: > 100 µM
[4]
  Ki: > 20 µM
[5]
  Ki: > 100 µM
[6]
  Ki: > 100 µM

## CCOC(=O)c1nc(NC(=O)c2ccc(Br)cc2)nc2nn(CCc3ccccc3)cc12
[1]
  Ratio Ki: 1.2
[2]
  Ratio Ki: 0.72
[3]
  Ki: 4.2 µM
[4]
  Ki: > 20 µM
[5]
  Ki: 3.6 µM
[6]
  Ki: 2.6 µM
